Data as given in ChEMBL document CHEMBL1121573, “2-(Aminomethyl)phenols, a new class of saluretic agents. 1. Effects of nuclear substitution” (J Med Chem, 1980).

Tests used:
Canis familiaris [1] = experiment: Compound administered intravenously was evaluated for salidiuretic activity measured as sodium ion excretion in Dog; Value ranges from 400-599; assay type: ADME, organism-based, Canis lupus familiaris, Urine; details: in vivo, iv
How it was run: (§1)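 Conditioned female mongrel dogs, postabsorptive, water-loaded (500 mL po) 1 h before sodium pentobarbital anesthesia (30 mg/kg iv). Bladder catheter; creatinine 4 g sc; phosphate–mannitol buffer pH 7.4 infused (3.0 mL/min) throughout. […] Urine Na+ measured; response scored 0–6.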

Canis familiaris [2] = experiment: Compound administered intravenously was evaluated for salidiuretic activity measured as sodium ion excretion in Dog; Value ranges from 250-399; assay type: ADME, organism-based, Canis lupus familiaris, Urine; details: in vivo, iv; how it was run: as §1
Canis familiaris [3] = experiment: Compound administered intravenously was evaluated for salidiuretic activity measured as sodium ion excretion in Dog; Value ranges from 600-799; assay type: ADME, organism-based, Canis lupus familiaris, Urine; details: in vivo, iv; how it was run: as §1
Rattus norvegicus [4] = experiment: Compound administered orally at a dose of 81 mg/kg was evaluated for salidiuretic activity measured as sodium ion excretion in Rat; assay type: ADME, organism-based, Urine; parameters: dose 81 mg/kg, route oral; unit not given beside the values; details: in vivo, po
How it was run: (§2)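 Female Charles-River rats (150–170 g), overnight on sugar diet with water ad libitum. Compound dissolved in DMF, diluted with water containing Tween 80 (final 4% DMF), given po in 5.0 mL; concurrent vehicle placebo. Three rats per metabolism cage; 0–5 h urine analysed for Na+, K+, Cl-. Values: mequiv × 100 per cage, geometric means of three cages per dose; scored 0–6 by Na+.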

[5] = Evaluated for salidiuretic activity measured as sodium ion excretion in Rat, administered orally at a dose of 16.5 mg/kg; assay type: organism-based; parameters: dose 16.5 mg/kg; details: Urine; how it was run: as §2
Rattus norvegicus [6] = experiment: Evaluated for salidiuretic activity measured as sodium ion excretion in Rat, administered orally at a dose of 50 mg/kg; assay type: functional, Urine; parameters: unit not given beside the values; details: route oral; how it was run: as §2
[7] = Compound administered orally at a dose of 5 mg/kg was evaluated for salidiuretic activity measured as sodium ion excretion in Rat; assay type: organism-based; parameters: dose 5 mg/kg; details: Urine; how it was run: as §2
Canis familiaris [8] = experiment: Compound administered intravenously at a dose of 5 mg/kg was evaluated for salidiuretic activity measured as sodium ion excretion in Dog; Value ranges from 400-599; assay type: ADME, organism-based, Canis lupus familiaris, Urine; parameters: dose 5 mg/kg, route intravenous; details: in vivo, iv; how it was run: as §1
Canis familiaris [9] = experiment: Compound administered intravenously at a dose of 5 mg/kg was evaluated for salidiuretic activity measured as sodium ion excretion in Dog; Value ranges from 0-99; assay type: ADME, organism-based, Canis lupus familiaris, Urine; parameters: dose 5 mg/kg, route intravenous; details: in vivo, iv; how it was run: as §1
Rattus norvegicus [10] = experiment: Compound administered orally at a dose of 1 mg/kg was evaluated for salidiuretic activity measured as sodium ion excretion in Rat; details: in vivo, po
Canis familiaris [11] = experiment: Compound administered intravenously was evaluated for salidiuretic activity measured as sodium ion excretion in Dog; Value ranges from 100-299; assay type: ADME, organism-based, Canis lupus familiaris, Urine; details: in vivo, iv; how it was run: as §1
Canis familiaris [12] = experiment: Compound administered intravenously was evaluated for salidiuretic activity measured as sodium ion excretion in Dog; Value ranges from 100-249; assay type: ADME, organism-based, Canis lupus familiaris, Urine; details: in vivo, iv; how it was run: as §1
Canis familiaris [13] = experiment: Compound administered intravenously at a dose of 5 mg/kg was evaluated for salidiuretic activity measured as sodium ion excretion in Dog; Value ranges from 600-799; assay type: ADME, organism-based, Canis lupus familiaris, Urine; parameters: dose 5 mg/kg, route intravenous; unit not given beside the values; details: in vivo, iv; how it was run: as §1
Canis familiaris [14] = experiment: Compound administered intravenously was evaluated for salidiuretic activity measured as sodium ion excretion in Dog; assay type: ADME, organism-based, Canis lupus familiaris, Urine; parameters: unit not given beside the values; details: in vivo, iv; how it was run: as §1
Canis familiaris [15] = experiment: Compound administered intravenously at a dose of 5 mg/kg was evaluated for salidiuretic activity measured as sodium ion excretion in Dog; assay type: ADME, organism-based, Canis lupus familiaris, Urine; parameters: dose 5 mg/kg, route intravenous; details: in vivo, iv; how it was run: as §1
Canis familiaris [16] = experiment: Compound administered intravenously at a dose of 5 mg/kg was evaluated for salidiuretic activity measured as sodium ion excretion in Dog; Value ranges from 600- 799; assay type: ADME, organism-based, Canis lupus familiaris, Urine; parameters: dose 5 mg/kg, route intravenous; details: in vivo, iv; how it was run: as §1

## Cc1cc(Cl)c(O)c(CN)c1Cl.Cl
Canis familiaris [1]
  Diuretic activity: 400

## COc1cc(Cl)c(OC)c(CN)c1O.Cl
Canis familiaris [2]
  Diuretic activity: 250

## Cc1c(C)c(Cl)c(O)c(CN)c1C.Cl
Canis familiaris [3]
  Diuretic activity: 600

## CCCCCC(C)c1cc(C)c(O)c(CN)c1.Cl (stereo unspecified)
Canis familiaris [2]
  Diuretic activity: 250

## CCSc1cc(C(C)(C)C)cc(CN)c1O.Cl
Rattus norvegicus [4]
  Diuretic activity: 1.5
[5]
  Diuretic activity: 0.5
Rattus norvegicus [6]
  Diuretic activity: 1.2
[7]
  Diuretic activity: 0.3
Canis familiaris [8]
  Diuretic activity: 400

## Cc1cc(C)c(CN)c(O)c1.Cl
Rattus norvegicus [4]
  Diuretic activity: < 0.3
Rattus norvegicus [6]
  Diuretic activity: <0.2
Canis familiaris [9]
  Diuretic activity: 0
Rattus norvegicus [10]
  Diuretic activity: 1

## Cc1cc(O)c(CN)c(C)c1Cl.Cl
Canis familiaris [11]
  Diuretic activity: 100

## Cl.NCc1cc(-c2ccccc2)cc(Cl)c1O
Canis familiaris [2]
  Diuretic activity: 250

## Cl.NCc1c(O)cc(Cl)c(Cl)c1Cl
[5]
  Diuretic activity: 2.7
Rattus norvegicus [6]
  Diuretic activity: 3.3
[7]
  Diuretic activity: 1.4
Canis familiaris [8]
  Diuretic activity: 400

## CCc1ccc(O)c(CN)c1.Cl
Rattus norvegicus [4]
  Diuretic activity: 1.5
Canis familiaris [12]
  Diuretic activity: 100
[5]
  Diuretic activity: 0.5
Rattus norvegicus [6]
  Diuretic activity: 1.2
[7]
  Diuretic activity: 0.3

## Cl.NCc1cc(C2CCCCC2)cc(Cl)c1O
Canis familiaris [1]
  Diuretic activity: 400

## Cc1cc(C(C)(C)C)cc(CN)c1O.Cl
Canis familiaris [3]
  Diuretic activity: 600

## CCOc1cc(Cl)c(O)c(CN)c1.Cl
Canis familiaris [2]
  Diuretic activity: 250

## COc1cc(O)c(CN)c(OC)c1Cl.Cl
Canis familiaris [11]
  Diuretic activity: 100

## C=CCc1cc(CN)c(O)c(OC)c1.Cl
Rattus norvegicus [4]
  Diuretic activity: 2.9
[5]
  Diuretic activity: 1.4
Canis familiaris [13]
  Diuretic activity: 600
Rattus norvegicus [6]
  Diuretic activity: 2.4
[7]
  Diuretic activity: 0.5

## Br.Cc1c(C)c(Cl)c(Cl)c(CN)c1O
Canis familiaris [14]
  Diuretic activity: > 900

## Cc1c(Cl)cc(I)c(O)c1CN.Cl
Rattus norvegicus [4]
  Diuretic activity: 2.9
[5]
  Diuretic activity: 1.4
Canis familiaris [13]
  Diuretic activity: 600
Rattus norvegicus [6]
  Diuretic activity: 2.4
[7]
  Diuretic activity: 0.5

## CC1(c2cc(I)c(O)c(CN)c2)CCCC1.Cl
Canis familiaris [1]
  Diuretic activity: 400

## CC(C)Cc1cc(Cl)c(O)c(CN)c1.Cl
[5]
  Diuretic activity: 1.4
Rattus norvegicus [6]
  Diuretic activity: 2.4
[7]
  Diuretic activity: 0.5
Canis familiaris [8]
  Diuretic activity: 400

## CC(C)(C)c1cc(O)c(CN)c(C(C)(C)C)c1.Cl
Canis familiaris [9]
  Diuretic activity: 0

## Cc1cc(Cl)c(Cl)c(CN)c1O.Cl
Canis familiaris [2]
  Diuretic activity: 250

## Br.Cc1c(C)c(CN)c(O)c(Cl)c1Cl
[5]
  Diuretic activity: 3.3
Canis familiaris [13]
  Diuretic activity: 600
Rattus norvegicus [6]
  Diuretic activity: 3.6
[7]
  Diuretic activity: 2.6
Rattus norvegicus [10]
  Diuretic activity: 0.7

## CCCc1cc(Cl)c(O)c(CN)c1.Cl
[5]
  Diuretic activity: 2.7
Rattus norvegicus [6]
  Diuretic activity: 3.3
[7]
  Diuretic activity: 1.4
Canis familiaris [15]
  Diuretic activity: > 900

## CSc1cc(C(C)(C)C)cc(CN)c1O.Cl
[5]
  Diuretic activity: 3.3
Canis familiaris [13]
  Diuretic activity: 600
Rattus norvegicus [6]
  Diuretic activity: 3.6
[7]
  Diuretic activity: 2.6
Rattus norvegicus [10]
  Diuretic activity: 0.7

## CC(C)c1cc(I)c(O)c(CN)c1.Cl
[5]
  Diuretic activity: 3.3
Canis familiaris [13]
  Diuretic activity: 600
Rattus norvegicus [6]
  Diuretic activity: 3.6
[7]
  Diuretic activity: 2.6
Rattus norvegicus [10]
  Diuretic activity: 0.7

## CCC(C)(C)c1cc(Cl)c(O)c(CN)c1.Cl
Rattus norvegicus [4]
  Diuretic activity: 2.9
[5]
  Diuretic activity: 1.4
Canis familiaris [13]
  Diuretic activity: 600
Rattus norvegicus [6]
  Diuretic activity: 2.4
[7]
  Diuretic activity: 0.5

## CCOC(=O)c1cc(Cl)c(O)c(CN)c1.Cl
Canis familiaris [12]
  Diuretic activity: 100

## Cc1c(Cl)cc(C(C)C)c(O)c1CN.Cl
Canis familiaris [12]
  Diuretic activity: 100

## CC(=O)c1cc(C(C)(C)C)cc(CN)c1O.Cl
Canis familiaris [2]
  Diuretic activity: 250

## CCc1c(Cl)cc(CN)c(O)c1Cl.Cl
Rattus norvegicus [4]
  Diuretic activity: 2.4
[5]
  Diuretic activity: 0.6
Rattus norvegicus [6]
  Diuretic activity: 1.8
[7]
  Diuretic activity: 0.4
Canis familiaris [8]
  Diuretic activity: 400

## COc1c(Cl)c(OC)c(CN)c(O)c1Br.Cl
[5]
  Diuretic activity: 3.3
Canis familiaris [13]
  Diuretic activity: 600
Rattus norvegicus [6]
  Diuretic activity: 3.6
[7]
  Diuretic activity: 2.6
Rattus norvegicus [10]
  Diuretic activity: 0.7

## CC(C)(C)c1cc(Br)c(O)c(CN)c1.Cl
[5]
  Diuretic activity: 4.2
Rattus norvegicus [6]
  Diuretic activity: 3.9
[7]
  Diuretic activity: 3.6
Rattus norvegicus [10]
  Diuretic activity: 2.1
Canis familiaris [15]
  Diuretic activity: > 900

## CCCc1cc(I)c(O)c(CN)c1.Cl
Rattus norvegicus [4]
  Diuretic activity: 2.4
[5]
  Diuretic activity: 0.6
Rattus norvegicus [6]
  Diuretic activity: 1.8
[7]
  Diuretic activity: 0.4
Canis familiaris [16]
  Diuretic activity: 600

## CCCCc1ccc(O)c(CN)c1.Cl
Rattus norvegicus [4]
  Diuretic activity: < 0.3
Rattus norvegicus [6]
  Diuretic activity: <0.3
Canis familiaris [9]
  Diuretic activity: 0

## CC(C)(C)c1ccc(O)c(CN)c1.Cl
Rattus norvegicus [4]
  Diuretic activity: 1.5
[5]
  Diuretic activity: 0.5
Rattus norvegicus [6]
  Diuretic activity: 1.2
[7]
  Diuretic activity: 0.3
Canis familiaris [9]
  Diuretic activity: 0

## Cc1c(C)c(Cl)c(C)c(CN)c1O.Cl
Canis familiaris [3]
  Diuretic activity: 600

## Cl.NCc1c(O)c(C(F)(F)F)cc(Cl)c1Cl
[5]
  Diuretic activity: 2.7
Rattus norvegicus [6]
  Diuretic activity: 3.3
[7]
  Diuretic activity: 1.4
Canis familiaris [8]
  Diuretic activity: 400

## Cc1c(Cl)c(C)c(CN)c(O)c1Br.Cl
Canis familiaris [14]
  Diuretic activity: > 900

## C=C(CC)C(=O)c1ccc(OCC(=O)O)c(Cl)c1Cl [ETHACRYNIC ACID]
Rattus norvegicus [4]
  Diuretic activity: < 0.3
Rattus norvegicus [6]
  Diuretic activity: <0.3
Canis familiaris [15]
  Diuretic activity: > 900

## CCc1cc(CN)c(O)c(CN)c1.Cl
Canis familiaris [9]
  Diuretic activity: 0

## Cc1c(Cl)cc(Cl)c(O)c1CN.Cl
Canis familiaris [14]
  Diuretic activity: > 900

## CC(C)c1cc(Cl)c(O)c(CN)c1.Cl
[5]
  Diuretic activity: 3.3
Rattus norvegicus [6]
  Diuretic activity: 3.6
[7]
  Diuretic activity: 2.6
Rattus norvegicus [10]
  Diuretic activity: 0.7
Canis familiaris [15]
  Diuretic activity: > 900

## Cl.NCc1cc(F)cc(Cl)c1O
Canis familiaris [9]
  Diuretic activity: 0

## CCOc1c(Cl)c(O)c(CN)c(OCC)c1Cl.Cl
Rattus norvegicus [4]
  Diuretic activity: 2.9
[5]
  Diuretic activity: 1.4
Rattus norvegicus [6]
  Diuretic activity: 2.4
[7]
  Diuretic activity: 0.5
Canis familiaris [9]
  Diuretic activity: 0

## COc1c(C(C)(C)C)cc(Cl)c(O)c1CN.Cl
Canis familiaris [2]
  Diuretic activity: 250

## CCCC(=O)c1cc(C)c(O)c(CN)c1.Cl
Canis familiaris [12]
  Diuretic activity: 100

## Cc1cc(Cl)c(O)c(CN)c1C.Cl
Rattus norvegicus [4]
  Diuretic activity: 2.9
[5]
  Diuretic activity: 1.4
Rattus norvegicus [6]
  Diuretic activity: 2.4
[7]
  Diuretic activity: 0.5
Canis familiaris [8]
  Diuretic activity: 400

## COc1c(C)c(OC)c(CN)c(O)c1Cl
Canis familiaris [2]
  Diuretic activity: 250

## CCC(C)c1cc(I)c(O)c(CN)c1.Cl (stereo unspecified)
Rattus norvegicus [4]
  Diuretic activity: 2.9
[5]
  Diuretic activity: 1.4
Rattus norvegicus [6]
  Diuretic activity: 2.4
[7]
  Diuretic activity: 0.5
Canis familiaris [15]
  Diuretic activity: > 900
